Laboratory results reported in ChEMBL document CHEMBL1137803, “A novel anti-HIV macrocyclic peptide from Palicourea condensata” (J Nat Prod, 2001).
pEC50, pIC50: −log10 of the molar value. Where a SMILES comes first, the peptide text is derived from it. Bridges are numbered along the chain shown (N, C = ends).

Assays:
CEM-SS = assay: Cytotoxicity against human CEM-SS cells by XTT assay; assay type: cell-based
[1] = system: Human immunodeficiency virus 1; assay: Antiviral activity against HIV1 RF infected in human CEM-SS cells assessed as inhibition of virus induced cytopathic effect by XTT assay; assay type: functional, organism-based; conditions: Human immunodeficiency virus 1, RF
Summary of the method: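 HIV-1RF infection of CEM-SS, a human T-lymphoblastoid cell line, in vitro; inhibition of virus-induced cytopathic effects read out and reported as EC50 in µM.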

CC[C@H](C)[C@@H]1NC(=O)[C@H](C(C)C)NC(=O)[C@H](CCCNC(=N)N)NC(=O)[C@@H]2CSSC[C@@H]3NC(=O)[C@H]([C@@H](C)O)NC(=O)[C@@H]4CSSC[C@H](NC(=O)[C@H](Cc5ccccc5)NC(=O)[C@H]([C@@H](C)O)NC(=O)[C@@H]5CCCN5C(=O)[C@H](CC(=O)O)NC(=O)CNC(=O)[C@H](CC(N)=O)NC(=O)[C@H](CCCNC(=N)N)NC(=O)[C@H](CCCCN)NC(=O)[C@H](CSSC[C@H](NC(=O)[C@H](C(C)C)NC(=O)[C@@H]5CCCN5C1=O)C(=O)N[C@@H]([C@@H](C)O)C(=O)N[C@@H](Cc1ccc(O)cc1)C(=O)N[C@@H](CO)C(=O)N[C@@H](C)C(=O)N[C@@H](C)C(=O)N[C@@H](CC(C)C)C(=O)NCC(=O)N4)NC(=O)[C@H](CC(C)C)NC(=O)CNC(=O)[C@H](CC(=O)O)NC(=O)[C@H](CO)NC(=O)[C@H](CCCNC(=N)N)NC(=O)[C@H](CC(=O)O)NC(=O)[C@H](CC(=O)O)NC3=O)C(=O)NCC(=O)N[C@@H](CCC(=O)O)C(=O)N[C@@H]([C@@H](C)O)C(=O)N2 [PALICOUREIN] (cyclo(AALGCTCDDRSDGLCKRNGDPTFCGETCRVIPVCTYS); disulfide 5-24, 7-28, 15-34)
pIC50 (CEM-SS): 5.82 | pEC50 [1]: 7.00
